# Assay outcomes: PubChem, several laboratories
# Compounds with a hit are over-represented: about 5% of the library has one in this group of screens.
# UPR XBP1 act = activators of adaptive XBP1 UPR arm, primary screen, cell-based, CHO-XBP1 luciferase reporter, luminescence, uHTS. hit rate 0.33% among 330,000. activation, % at 20 µM. IRE1-XBP1 UPR activation; percent of tunicamycin response, DMSO as zero;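 active = versus positive control, 20 µM dose yields 30% or more activation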;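 note: 100% = tunicamycin at 10 µg/mL and 0% = DMSO only wells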
#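 Material: CHO cell line with stable XBP1 luciferase reporter; schedule: 16-18 h cell attachment at 37 °C, then 6 h compound exposure; signal: glow luminescence from Steady-Glo reagent; medium: serum-containing F12 medium, 10% FBS; benchmarks: tunicamycin 10 µg/mL and vehicle-only wells; read-out: percent activation relative to tunicamycin reference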
# Beta cell apopt = inhibitors of cytokine-induced beta cell apoptosis, primary screen, luminescence. INS-1E cytokine-induced death, ATP luminescence, 48 h; percent of positive-control rescue, neutral wells zero. protection from apoptosis, % (concentration not given with the values). hit rate 0.8% among 300,000. AID 435005, 2010;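 active = Every replicate reaches about 75%, or at least half do and their mean reaches it too, limit read from the data; inconclusive = At least half of replicates reach the limit but their mean does not; inactive = Under half of replicates reach the limit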;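 note: 0% = cytokine-treated negative control wells and 100% = positive control rescue; higher means more ATP so stronger rescue from cytokine killing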
# Mdm2 MdmX PPI = inhibitors of human Mdm2-MdmX association, primary screen, cell-based, luminescence, split luciferase, SaOS-2, uHTS; Protein Mdm4 (Homo sapiens) + E3 ubiquitin-protein ligase Mdm2 (Homo sapiens), …; SaOS-2 split-luciferase Mdm2/MdmX complementation; inhibition, % at 8 µM; hit rate 3% among 330,000; AID 485346, 2010;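 active = inhibition of at least 50% at 8 µM in the primary screen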
# UPR CHOP act = activators of apoptotic CHOP UPR arm, primary screen, cell-based, CHO-CHOP luciferase reporter, luminescence, uHTS | UPR activation; percent of tunicamycin response over DMSO baseline | activation, % at 10 µM | hit rate 0.34% among 330,000 | AID 449763, 2010;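 active = at 10 µM dose, activation of 40% or more, normalized to positive control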;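 note: 100% = tunicamycin at 10 µg/mL and 0% = DMSO alone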
#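 Material: CHO-CHOP cells, stable luciferase reporter of PERK-eIF2a-CHOP signalling; quantity: 500 reporter cells seeded per well; buffer or medium: F12 medium containing 10% fetal bovine serum; compound: one dose, 10 µM in 0.5% DMSO; incubation: 6 h compound treatment, 37 °C; measured by: Steady-Glo luciferase luminescence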
# CSC inhib = cancer stem cell viability inhibitors, primary screen, luminescence. cancer stem cell-like cells viability. hit rate 1.1% among 300,000. inhibition, % at 7.5 µM; in the data active = inhibition above about 75%; inconclusive = no clear call, values can overlap the other calls; tested in HMLE shEcad cells
# T cruzi repl = inhibitors of intracellular T. cruzi growth, primary screen, luminescence, NIH3T3 host cells; hit rate 1.4% among 300,000; inhibition, % (test concentration not listed); T. cruzi beta-gal in NIH3T3, 90 h;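 active = mean inhibition across valid replicates above about 55%, limit read from the data; inconclusive = mean below that limit but half or more replicates reach it; inactive = mean below it, under half of replicates reach it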;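 note: signal also drops with host cell toxicity which is not excluded here; 0% = plate median of DMSO wells and 100% = zero luminescence signal; higher percent means less beta-gal luminescence so fewer parasites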
#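 System: NIH/3T3 fibroblasts plus reporter T. cruzi. Medium: DMEM plus 2% FBS. Probe or stimulus: 5000 reporter trypomastigotes per well. Compound: single 50 nL compound addition per well in DMSO. Incubation: co-culture of at least 90 h after 3 h attachment. Detection: GalScreen β-gal luminescence, detergent lysis, 60 min. Evaluation: parasite load inhibition, %.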
# Mdm2-MdmX conf = Mdm2-MdmX complex disruptors, retested hits, confirmation, luminescence, single concentration; shares compounds with Mdm2 MdmX PPI; Mdm2-MdmX binding, luminescent assay; inhibition, % at 8 µM; hit rate 55% among 10,000; in the data active = inhibition above about 40%
# Full FLuc ctr = full-length luciferase signal inhibition, confirmation, counter-screen for Mdm2/MdmX interaction inhibitor project, cell-based, single concentration, SaOS-2 | shares compounds with Mdm2 MdmX PPI | SaOS-2 full-length luciferase counterscreen, luminescence | inhibition, % at 8 µM | hit rate 77% among 6,200 | AID 504607, 2011;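 active = mean inhibition at 8 µM reaching about 37%, which flags the compound as non-specific, limit read from the data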;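 note: p53-null SaOS-2 cells with luciferase driven by a doxycycline-inducible promoter; compound on cells about two nights before reading with doxycycline added after day one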
# * hit, by the source's call; ? = inconclusive; / = no result given; ! = not active in a repeat.
SMILES,UPR XBP1 act,Beta cell apopt,Mdm2 MdmX PPI,UPR CHOP act,CSC inhib,T cruzi repl,Mdm2-MdmX conf,Full FLuc ctr
CCN(CC)C(=O)Nc1ccc(Br)cc1,-2,-2,2,2,-12,-12,/,/
O=C(O)CCC(=O)OCCCc1cc2ccccc2c(=O)o1,-2,-3,-18,0,12,/,/,/
CC(=O)Nc1ccc(NC(=O)CSc2ncc(C(=O)Nc3ccc(Cl)cc3)c(=O)n2C)cc1,-2,5,-3,5,58,-30,/,/
CCOC(=O)c1c(C)[nH]c(C)c1C(=O)COC(=O)c1cccs1,-1,-4,18,1,1,/,/,/
Cn1c(SCC(=O)NC2CCCCC2)nnc1-c1ccncc1,-3,-1,-23,3,-5,-9,/,/
Cc1nnsc1S(=O)c1ccc(Br)cc1 (stereo not drawn),-7,/,10,4,/,48,/,/
CSc1nc2ccc3nc(NC(=O)c4ccc(C)cc4)sc3c2s1,9,-4,61*,3,24,4,26,/
Cc1ccc(Cl)cc1N1CCN(Cc2cc(=O)n3ccsc3n2)CC1,-4,-7,22,2,/,0,/,/
COc1cc(C(N)=O)cc(Br)c1OC,-2,-3,59*,0,-2,-17,2,/
CCCCCNCc1ccc(Cl)cc1,2,0,10,1,/,11,/,/
CC(C)(C)OC(=O)N1CCC[C@H]1c1nnc(SCc2cccc(Cl)c2)o1,0,-2,-3,1,-6,12,/,/
CCOC(=O)c1cccc(Nc2nc(-c3cccnc3)nc3ccccc23)c1,19,42,70*,10,92*,32,36,/
CCOc1ccc(C(=O)Nc2cccc(-c3nc4cccnc4o3)c2)cc1Cl,12,-2,56*,5,16,5,54*,42*
CCN1CCN(Cc2ccc(NC(=O)c3ccc(C)c(NC(=O)N4CCNC4=O)c3)cc2C(F)(F)F)CC1,-1,0,59*,-2,-5,6,40*!,83*
CN(C(=O)c1cccs1)c1ccc(OCC(=O)Nc2ccc(C(=O)O)cc2)cc1,0,-1,13,-1,-23,0,/,/
COc1cccc(C2CC(c3c(-c4ccccc4)c4cc(Cl)ccc4[nH]c3=O)=NN2S(C)(=O)=O)c1OC (stereo not drawn),-3,20,50*,6,16,36,32,69*
Cc1cccc(CN2CCC(CNC(=O)CSc3cc(=O)n(C)c4cc(Cl)ccc34)CC2)c1,-1,-7,65*,2,-14,47,42*,67*
COc1ccc(C(=O)NNC(=O)c2ccccn2)cc1,-8,0,98*,-12,16,-5,94*,22
COc1cc(C(=O)NCCCCCCNC(=O)c2cc(OC)c(OC)c(OC)c2)cc(OC)c1OC,-3,-1,52*,0,-13,1,38,/
Cc1nn(-c2ccccc2)c(C)c1NC(=O)COC(=O)c1cc(Br)ccc1O,-4,-2,-3,-1,-3,-12,/,/
Cc1ccc(CNC(=O)CSc2nc3c(sc4ccccc43)c(=O)n2CCCN2CCCC2)cc1,1,-2,51*,5,17,64*,48*,42*
Cc1ccccc1OCC(O)Cn1c(NCc2ccccc2)nc2c1c(=O)[nH]c(=O)n2C (stereo not drawn),-1,-2,15,-1,/,-1,/,/
Cc1ccc2nc3c(c(Nc4cccc(O)c4)c2c1)CCC3,2,20,60*,-4,37,36,34,/
CC(=O)Nc1ccc(S(=O)(=O)NC2CC(=O)N(c3ccc4c(c3)OCCO4)C2)cc1 (stereo not drawn),2,/,-21,1,-2,-9,/,/
CCCOc1ccc(CNC(=O)c2ccc3nc(N4CCOCC4)sc3c2)cc1,4,4,51*,0,2,0,7,/
SMILES,UPR XBP1 act,Beta cell apopt,Mdm2 MdmX PPI,UPR CHOP act,CSC inhib,T cruzi repl,Mdm2-MdmX conf,Full FLuc ctr
COc1cc(-c2nc3ccc(N4CCN(C)CC4)cc3[nH]2)cc(OC)c1OC,2,0,79*,1,-10,21,65*,73*
Cc1ccc(S(=O)(=O)N2CCN(CC(=O)N/N=C\c3ccc(Cl)c([N+](=O)[O-])c3)CC2)cc1,-4,-7,64*,6,26,-6,17,/
COc1cccc(CN(C)C(=O)c2cc(-c3ccc(F)cc3)nc3ccccc23)c1,-6,14,53*,1,18,24,16,/
CCOC(=O)c1c(NC(=O)c2cc(-c3cccc(O)c3)on2)sc(C(C)=O)c1C,-1,/,75*,2,-2,-5,0,/
Cc1ccc(CN=c2c([N+](=O)[O-])nn(-c3ccc(Cl)cc3)n2O)cc1,-2,6,16,5,1,20,/,/
CC1=[N+](C)c2ccc3ccccc3c2C1(C)C,11,99*,86*,8,103*,69*,69*,28
CCc1ccc2nc(N(CCCN(C)C)C(=O)c3ccc(C(=O)c4ccccc4)cc3)sc2c1,0,2,74*,10,24,37,21,/
COc1ccc(OC)c(-c2cc(C(F)(F)F)c3c(n2)sc2c(O)cc(=O)[nH]c23)c1,-1,3,22,1,1,-4,/,/
NC(=O)C1CCN(c2nc(-c3ccccc3F)cs2)CC1,3,-8,-72,3,-16,/,/,/
O=C(Cc1cnn(-c2ccccc2)c1)c1ccc(O)c(O)c1O,0,-6,-23,0,/,-12,/,/
O=C(COc1ccc(-n2cnnn2)cc1)Nc1cc(Cl)cc(Cl)c1,1,/,67*,2,/,/,34,/
Cc1nn(-c2ccccc2)c(C)c1NC(=O)COc1ccc([N+](=O)[O-])cc1,-6,-1,4,-2,-7,-5,/,/
COc1ccc(C2c3c(ncn(CCN4CCOCC4)c3=N)Oc3ccc4ccccc4c32)cc1OC (stereo not drawn),2,4,64*,3,3,-12,38,59*
